Laboratory results reported in ChEMBL document CHEMBL1275400, “Design, synthesis, and DNA-binding of N-alkyl(anilino)quinazoline derivatives” (J Med Chem, 2010).
Calls of active or inactive are those of the source. No cut-off for these calls is given here.

What was measured:
Calf thymus DNA [1] = experiment: Binding affinity to calf thymus DNA in BPE buffer assessed as change in melting temperature at drug/DNA base pair ratio 1; assay type: nucleic-acid assay; details: Bos taurus
Method in brief: (§1)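 Melting curves are read at 260 nm in BPE buffer, pH 7.1 (6 mM Na2HPO4, 2 mM NaH2PO4, 1 mM EDTA), in Peltier-heated 10 mm quartz cuvettes. Temperature rises from 20 to 100 °C at 1 °C/min and is monitored with a platinum probe. Tm is taken as the midpoint of the hyperchromic transition.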

Nucleic Acid [2] = experiment: Binding affinity to poly(dA-dT)2 in BPE buffer assessed as change in melting temperature at drug/DNA base pair ratio 1; assay type: nucleic-acid assay; method in brief: as §1
Nucleic Acid [3] = experiment: Binding affinity to DNA assessed as inhibition of cleavage of DNA substrate by densitometric analysis; assay type: nucleic-acid assay
Calf thymus DNA [4] = experiment: Binding affinity to calf thymus DNA at drug/DNA base pair ratio up to 4 by circular dichroism analysis; assay type: nucleic-acid assay; details: Bos taurus
Method in brief: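 CD spectra are recorded in 1 mM sodium cacodylate buffer, pH 7.0, in 10 mm quartz cuvettes, averaging four scans. A 50 μM drug solution is diluted stepwise with 5 mM DNA. Alternatively, the drug–DNA complex at high P/D is diluted with pure ligand solution to reach the desired drug/DNA ratio.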

[5] = molecular target: T1, DNA topoisomerase 1 (Homo sapiens) (UniProt P11387); experiment: Inhibition of human recombinant topoisomerase 1-mediated supercoiled pUC19 DNA relaxation up to 100 uM […] by agarose gel electrophoresis analysis; details: in the assay text read “45 mins” for “2 hrs”
T1 sequence (whole entry): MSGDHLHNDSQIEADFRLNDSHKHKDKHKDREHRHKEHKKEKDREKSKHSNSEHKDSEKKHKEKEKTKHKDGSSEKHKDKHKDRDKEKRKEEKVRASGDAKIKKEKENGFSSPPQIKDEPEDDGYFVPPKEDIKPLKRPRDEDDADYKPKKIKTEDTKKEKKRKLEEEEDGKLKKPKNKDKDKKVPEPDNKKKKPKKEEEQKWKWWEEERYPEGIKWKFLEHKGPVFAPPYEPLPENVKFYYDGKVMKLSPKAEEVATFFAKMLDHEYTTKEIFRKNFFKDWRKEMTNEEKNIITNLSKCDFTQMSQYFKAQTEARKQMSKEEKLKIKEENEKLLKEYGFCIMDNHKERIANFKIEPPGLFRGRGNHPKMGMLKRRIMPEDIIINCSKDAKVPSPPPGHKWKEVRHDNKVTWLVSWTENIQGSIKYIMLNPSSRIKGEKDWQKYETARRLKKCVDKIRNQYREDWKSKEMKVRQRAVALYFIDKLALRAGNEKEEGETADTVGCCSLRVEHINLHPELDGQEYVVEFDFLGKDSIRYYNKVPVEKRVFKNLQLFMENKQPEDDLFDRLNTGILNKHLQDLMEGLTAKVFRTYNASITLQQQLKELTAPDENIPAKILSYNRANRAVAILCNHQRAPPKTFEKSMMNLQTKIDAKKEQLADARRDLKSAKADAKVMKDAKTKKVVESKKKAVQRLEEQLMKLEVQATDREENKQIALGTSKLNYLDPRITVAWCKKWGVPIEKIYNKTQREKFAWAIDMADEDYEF
Method in brief: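 Supercoiled pUC19 (130 ng) is incubated with 4 units of recombinant human topoisomerase I for 45 min at 37 °C. The relaxation buffer is 50 mM Tris pH 7.8, 50 mM KCl, 10 mM MgCl2, 1 mM DTT and 1 mM EDTA, with graded drug. Reactions are stopped with 0.25% SDS and 250 μg/mL proteinase K. Samples are run on 1% agarose for 2 h at 120 V and stained with ethidium bromide.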

Nucleic Acid [6] = experiment: Binding affinity to DNA assessed as inhibition of cleavage of DNA substrate up to 100 uM by Dnase1 footprinting assay; assay type: nucleic-acid assay
Method in brief: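 DNase I is then added to a final concentration of about 0.01 unit/mL. Digestion runs 3 min and is stopped by freeze-drying. Protected sites are localized on the gel.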

Calf thymus DNA [7] = experiment: Binding affinity to calf thymus DNA by fluorescence titration assay; assay type: nucleic-acid assay, Bos taurus
Method in brief: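 Intrinsic drug fluorescence is measured at room temperature with excitation at 360 nm and emission scanned over 380–520 nm. Drug is held at 10 μM with DNA at 0.01–1 mM, each sample prepared separately. The apparent KD is obtained by nonlinear least-squares fitting to KD = [ligand][DNA]/[ligand-DNA].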

Calf thymus DNA [8] = experiment: Binding affinity to calf thymus DNA in BPE buffer at drug/DNA base pair ratio up to 10 by UV spectroscopic analysis; assay type: nucleic-acid assay; details: Bos taurus
Method in brief: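 Absorption spectra are recorded in BPE buffer, pH 7.1, at a constant drug concentration of 20 μM. Aliquots of concentrated calf thymus DNA are added to cover a range of DNA-phosphate/drug ratios.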

PC-3 = experiment: Antiproliferative activity against human PC3 cells after 72 hrs by MTS assay; assay type: functional, cell-based; details: PC-3, 72 h
HT-29 = experiment: Antiproliferative activity against human HT-29 cells after 72 hrs by MTS assay; assay type: functional, cell-based; details: HT-29, 72 h
MCF7 = experiment: Antiproliferative activity against human MCF7 cells after 72 hrs by MTS assay; assay type: functional, cell-based; details: MCF7, 72 h

SMILES	ΔTm (Calf thymus DNA [1])	ΔTm (Nucleic Acid [2])	further results
COc1cc2ncnc(N(CCN(C)C)c3ccc(C)c(Br)c3)c2cc1OC	9.9 °C	20 °C	–
CCN(CC)CCN(c1ccc(C)c(Br)c1)c1ncnc2cc(OC)c(OC)cc12	14 °C	24.1 °C	Activity (Nucleic Acid [3]): Active; Activity (Calf thymus DNA [4]): Active; inhibition [5]: inactive; Activity (Nucleic Acid [6]): Active; Kd (Calf thymus DNA [7]): 40.2 µM; Activity (Calf thymus DNA [8]): Active; IC50 (PC-3): > 10 µM; IC50 (HT-29): 5.6 µM; IC50 (MCF7): 6.8 µM
COc1cc2ncnc(N(Cc3ccccc3)c3ccc(C)c(Br)c3)c2cc1OC	6.5 °C	9.6 °C	–
COc1ccc(NC(=O)Nc2ccc(Oc3ncnc4cc(OC)c(OC)cc34)cc2)cc1	0.3 °C	0.5 °C	–
COc1cc2ncnc(Oc3ccc(NC(=O)Nc4ccccc4)cc3)c2cc1OC	0.4 °C	0.5 °C	–
CCCN(c1ccc(C)c(Br)c1)c1ncnc2cc(OC)c(OC)cc12	7 °C	12.6 °C	–
COc1cc2ncnc(N(C)c3ccc(Br)cc3F)c2cc1OC	1.4 °C	3.3 °C	–
COc1cc2ncnc(N(C)c3cccc(C)c3)c2cc1OC	7.1 °C	9.7 °C	–
CN(c1ccc(Br)cc1F)c1ncnc2cc3c(cc12)OCO3	3.6 °C	4.2 °C	–
COc1cc2ncnc(N(C)c3cccc(NC(=O)Nc4ccccc4)c3)c2cc1OC	6 °C	9.9 °C	–
COc1cc2ncnc(N(C)c3ccc(C)c(Cl)c3)c2cc1OC	8.9 °C	13.7 °C	–
COc1cc2ncnc(N(C)c3ccc(C)c(Br)c3)c2cc1OC	8.4 °C	15 °C	Activity (Nucleic Acid [3]): Active; Activity (Calf thymus DNA [4]): Active; inhibition [5]: inactive; Activity (Nucleic Acid [6]): Active; Kd (Calf thymus DNA [7]): 326 µM; Activity (Calf thymus DNA [8]): Active; IC50 (PC-3): 9.5 µM; IC50 (HT-29): 6.3 µM; IC50 (MCF7): 9.9 µM
Fc1cc(Br)ccc1Nc1ncnc2cc3c(cc12)OCO3	0.3 °C	0.5 °C	–
COc1ccc(NC(=O)Nc2cccc(N(C)c3ncnc4cc(OC)c(OC)cc34)c2)cc1	6.8 °C	11 °C	–
COc1cc2ncnc(N(C)c3ccc(F)c(Cl)c3)c2cc1OC	6.1 °C	10.5 °C	–
COc1cc2ncnc(N(C)c3ccc(C)c(F)c3)c2cc1OC	7.3 °C	11.3 °C	–
COc1cc2ncnc(Oc3ccc(F)c(Cl)c3)c2cc1OC	1.2 °C	0.5 °C	–
COc1cc2ncnc(N(C)c3cccc(NC(=O)NC4CCCCC4)c3)c2cc1OC	5.7 °C	9.7 °C	–
COc1cc2ncnc(N(C)c3cccc(Br)c3)c2cc1OC	8.1 °C	12.2 °C	inhibition [5]: inactive

SMILES	ΔTm (Calf thymus DNA [1])	ΔTm (Nucleic Acid [2])	further results
COc1cc2ncnc(N(C)c3cccc(NC(=O)Nc4ccc(F)c(Cl)c4)c3)c2cc1OC	7.7 °C	10.5 °C	–
COc1cc2ncnc(N(CCN3CCCCC3)c3ccc(C)c(Br)c3)c2cc1OC	13.5 °C	27.7 °C	Activity (Nucleic Acid [6]): Active
CCCCNC(=O)Nc1cccc(N(C)c2ncnc3cc(OC)c(OC)cc23)c1	5.7 °C	8.1 °C	–
COc1cc2ncnc(N(C)c3ccc(C(F)(F)F)cc3)c2cc1OC	6.5 °C	9.1 °C	–
COc1cc2ncnc(N(C)c3cccc(Cl)c3)c2cc1OC	7.7 °C	12.4 °C	–
CCNC(=O)Nc1cccc(N(C)c2ncnc3cc(OC)c(OC)cc23)c1	5.2 °C	7.9 °C	–
COc1cc2ncnc(N(c3ccc(C)c(Br)c3)C(C)C)c2cc1OC	5.8 °C	12.4 °C	–
COc1cc2ncnc(N(C)c3ccc(NC(=O)Nc4ccccc4)cc3)c2cc1OC	0.4 °C	0.6 °C	–
COc1cc2ncnc(N(C)c3cc(Br)ccc3Br)c2cc1OC	1.6 °C	3.3 °C	–
CCN(c1ccc(C)c(Br)c1)c1ncnc2cc(OC)c(OC)cc12	8.8 °C	13.4 °C	–
CCCCNC(=O)Nc1ccc(N(C)c2ncnc3cc(OC)c(OC)cc23)cc1	0.3 °C	0.4 °C	–
Fc1ccc(Nc2ncnc3cc4c(cc23)OCO4)cc1Cl	0.3 °C	0.4 °C	–
COc1ccc(NC(=O)Nc2cccc(Oc3ncnc4cc(OC)c(OC)cc34)c2)cc1	0.2 °C	0.3 °C	–
CN(c1ccc(F)c(Cl)c1)c1ncnc2cc3c(cc12)OCO3	2.8 °C	4.6 °C	–
COc1cc2ncnc(N(C)c3ccc(C)c(C(F)(F)F)c3)c2cc1OC	7.8 °C	11 °C	–
COc1cc2ncnc(Oc3cccc(NC(=O)Nc4ccccc4)c3)c2cc1OC	0.4 °C	0.5 °C	–
COc1cc2ncnc(N(C)c3cccc(F)c3)c2cc1OC	7.3 °C	9.8 °C	–
COc1cc2ncnc(N(C)c3cccc(C(F)(F)F)c3)c2cc1OC	5.8 °C	9.5 °C	–

The next lines start with results.

ΔTm (Calf thymus DNA [1])	ΔTm (Nucleic Acid [2])	SMILES	further results
0.4 °C	0.5 °C	COc1cc2ncnc(Nc3cc(Br)ccc3Br)c2cc1OC	–
0.4 °C	0.5 °C	COc1cc2ncnc(Nc3ccc(C)c(C(F)(F)F)c3)c2cc1OC	–
0.2 °C	0.4 °C	COc1cc2ncnc(Nc3ccc(F)c(Cl)c3)c2cc1OC	–
0.2 °C	0.5 °C	COc1cc2ncnc(Nc3cccc(C(F)(F)F)c3)c2cc1OC	–
0.7 °C	0.7 °C	COc1cc2ncnc(Oc3cccc(Br)c3)c2cc1OC	–
0.3 °C	0.3 °C	COc1cc2ncnc(Nc3cccc(C)c3)c2cc1OC	–
1.8 °C	0.3 °C	COc1cc2ncnc(Nc3cccc(Cl)c3)c2cc1OC	–
0.3 °C	0.4 °C	COc1cc2ncnc(Nc3ccc(C)c(Cl)c3)c2cc1OC	–
0.2 °C	0.4 °C	COc1cc2ncnc(Nc3ccc(C)c(Br)c3)c2cc1OC	–
0.1 °C	0.3 °C	COc1cc2ncnc(Nc3ccc(Br)cc3F)c2cc1OC	–
0.1 °C	0.5 °C	COc1cc2ncnc(Nc3ccc(C(F)(F)F)cc3)c2cc1OC	–
3.9 °C	0.2 °C	COc1cc2ncnc(Nc3ccc(Br)cc3)c2cc1OC	–
0.2 °C	0.4 °C	COc1cc2ncnc(Nc3cccc(F)c3)c2cc1OC	–
0.2 °C	0.4 °C	COc1cc2ncnc(Nc3cccc(Br)c3)c2cc1OC	Activity (Calf thymus DNA [4]): Active; inhibition [5]: inactive; Activity (Calf thymus DNA [8]): Active; IC50 (PC-3): > 10 µM; IC50 (HT-29): 10.1 µM; IC50 (MCF7): 4.7 µM
6 °C	10.8 °C	COc1cc2ncnc(N(C)c3ccc(Br)cc3)c2cc1OC	–
0.2 °C	0.5 °C	COc1cc2ncnc(Nc3ccc(C)c(F)c3)c2cc1OC	–
0.8 °C	0.5 °C	COc1cc2ncnc(Oc3ccc(Br)cc3F)c2cc1OC	–
